# Assay results reported in ChEMBL document CHEMBL1153726, “Synthesis and anticancer activity of sclerophytin-inspired hydroisobenzofurans” (Bioorg Med Chem Lett, 2009).
# Assays:
# Format in all cases: functional
# SK-MEL-28 [1] = test: Growth inhibition of human SK-MEL-28 cells at 1 nM after 96 hrs by MTT assay; set-up: scale not given: the % may be the effect or the level left
# K562 [2] = test: Growth inhibition of human K562 cells at 1 nM after 96 hrs by MTT assay; set-up: scale not given: the % may be the effect or the level left
# BT-549 [3] = test: Growth inhibition of human BT549 cells at 10 uM after 96 hrs by MTT assay; set-up: scale not given: the % may be the effect or the level left
# [4] = Growth inhibition of human Hs 578T cells at 10 uM after 96 hrs by MTT assay; set-up: scale not given: the % may be the effect or the level left
# MCF7 [5] = test: Growth inhibition of human MCF7 cells at 10 uM after 96 hrs by MTT assay; set-up: scale not given: the % may be the effect or the level left
# UO-31 = test: Growth inhibition of human UO31 cells at 10 uM after 96 hrs by MTT assay; set-up: scale not given: the % may be the effect or the level left
# 786-0 [6] = test: Growth inhibition of human 786-0 cells at 10 uM after 96 hrs by MTT assay; set-up: scale not given: the % may be the effect or the level left
# OVCAR-8 = test: Growth inhibition of human OVCAR8 cells at 10 uM after 96 hrs by MTT assay; set-up: scale not given: the % may be the effect or the level left
# SK-MEL-28 [7] = test: Growth inhibition of human SK-MEL-28 cells at 10 uM after 96 hrs by MTT assay; set-up: scale not given: the % may be the effect or the level left
# MDA-MB-435 = test: Growth inhibition of human MDA-MB-435 cells at 10 uM after 96 hrs by MTT assay; set-up: scale not given: the % may be the effect or the level left
# SNB-75 = test: Growth inhibition of human SNB75 cells at 10 uM after 96 hrs by MTT assay; set-up: scale not given: the % may be the effect or the level left
# HCC 2998 = test: Growth inhibition of human HCC2998 cells at 10 uM after 96 hrs by MTT assay; set-up: scale not given: the % may be the effect or the level left
# HOP-62 = test: Growth inhibition of human HOP62 cells at 10 uM after 96 hrs by MTT assay; set-up: scale not given: the % may be the effect or the level left
# A549 [8] = test: Growth inhibition of human A549 cells at 10 uM after 96 hrs by MTT assay; set-up: scale not given: the % may be the effect or the level left
# [9] = Growth inhibition of human RPMI8266 cells at 10 uM after 96 hrs by MTT assay; set-up: scale not given: the % may be the effect or the level left
# K562 [10] = test: Growth inhibition of human K562 cells at 10 uM after 96 hrs by MTT assay; set-up: scale not given: the % may be the effect or the level left
# CCRF-CEM = test: Growth inhibition of human CCRF-CEM cells at 10 uM after 96 hrs by MTT assay; set-up: scale not given: the % may be the effect or the level left
# TK-10 = test: Growth inhibition of human TK10 cells at 1 nM after 96 hrs by MTT assay; set-up: scale not given: the % may be the effect or the level left
# U-251 = test: Growth inhibition of human U251 cells after 96 hrs by MTT assay; settings: U-251, 96 h
# In short: (§1)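 Tested in the NCI 60-cell-line panel in five-dose format; GI50 and LC50 values reported for each cell line.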
# SK-MEL-2 = test: Growth inhibition of human SK-MEL-2 cells after 96 hrs by MTT assay; settings: SK-MEL-2, 96 h; in short: as §1
# 786-0 [11] = test: Growth inhibition of human 786-0 cells after 96 hrs by MTT assay; settings: 786-0, 96 h
# DU-145 [12] = test: Growth inhibition of human DU145 cells after 96 hrs by MTT assay; settings: DU-145, 96 h
# K562 [13] = test: Growth inhibition of human K562 cells at 10 nM after 96 hrs by MTT assay; set-up: scale not given: the % may be the effect or the level left
# NCI-H226 [14] = test: Growth inhibition of human NCI-H226 cells after 96 hrs by MTT assay; settings: NCI-H226, 96 h
# In short: (§2)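 Run in the NCI 60 human tumour cell line panel as a five-dose assay. GI50 and LC50 were reported for each cell line.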
# K562 [15] = test: Growth inhibition of human K562 cells after 96 hrs by MTT assay; settings: K562, 96 h; in short: as §2
# MDA-MB-231 = test: Growth inhibition of human MDA-MB-231 cells at 100 nM after 96 hrs by MTT assay; set-up: scale not given: the % may be the effect or the level left
# DU-145 [16] = test: Growth inhibition of human DU145 cells at 100 nM after 96 hrs by MTT assay; set-up: scale not given: the % may be the effect or the level left
# OVCAR-3 = test: Growth inhibition of human OVCAR-3 cells at 100 nM after 96 hrs by MTT assay; set-up: scale not given: the % may be the effect or the level left
# IGROV-1 = test: Growth inhibition of human IGROV1 cells at 100 nM after 96 hrs by MTT assay; set-up: scale not given: the % may be the effect or the level left
# M14 = test: Growth inhibition of human M14 cells at 100 nM after 96 hrs by MTT assay; set-up: scale not given: the % may be the effect or the level left
# NCI-H460 [17] = test: Growth inhibition of human NCI-H460 cells at 100 nM after 96 hrs by MTT assay; set-up: scale not given: the % may be the effect or the level left
# A549 [18] = test: Growth inhibition of human A549 cells at 100 nM after 96 hrs by MTT assay; set-up: scale not given: the % may be the effect or the level left
# BT-549 [19] = test: Growth inhibition of human BT549 cells at 10 nM after 96 hrs by MTT assay; set-up: scale not given: the % may be the effect or the level left
# MCF7 [20] = test: Growth inhibition of human MCF7 cells at 10 nM after 96 hrs by MTT assay; set-up: scale not given: the % may be the effect or the level left
# OVCAR-5 = test: Growth inhibition of human OVCAR5 cells at 10 nM after 96 hrs by MTT assay; set-up: scale not given: the % may be the effect or the level left
# SF-539 = test: Growth inhibition of human SF539 cells at 10 nM after 96 hrs by MTT assay; set-up: scale not given: the % may be the effect or the level left
# COLO 205 = test: Growth inhibition of human COLO205 cells at 10 nM after 96 hrs by MTT assay; set-up: scale not given: the % may be the effect or the level left
# SK-MEL-28 [21] = test: Growth inhibition of human SK-MEL-28 cells at 1 uM after 96 hrs by MTT assay; set-up: scale not given: the % may be the effect or the level left
# HT-29 = test: Growth inhibition of human HT-29 cells at 1 uM after 96 hrs by MTT assay; set-up: scale not given: the % may be the effect or the level left
# NCI-H460 [22] = test: Growth inhibition of human NCI-H460 cells at 1 uM after 96 hrs by MTT assay; set-up: scale not given: the % may be the effect or the level left
# NCI-H226 [23] = test: Growth inhibition of human NCI-H226 cells at 1 uM after 96 hrs by MTT assay; set-up: scale not given: the % may be the effect or the level left
# [24] = read-out: LC50 (the source's name)
# [25] = read-out: Log10GI50 (converted)
# [26] = read-out: Log10LC50 (converted)
compound,measurement,setting,value
C=C(C)[C@H]1CC=C(C)C2=CO[C@@H](c3ccccc3F)[C@@H]21,Activity,SK-MEL-28 [1],98%
same,Activity,K562 [2],101%
same,Activity,BT-549 [3],112.93%
same,Activity,[4],95.86%
same,Activity,MCF7 [5],93.7%
same,Activity,UO-31,78.96%
same,Activity,786-0 [6],93.62%
same,Activity,OVCAR-8,94.8%
same,Activity,SK-MEL-28 [7],110.2%
same,Activity,MDA-MB-435,109.16%
same,Activity,SNB-75,80.72%
same,Activity,HCC 2998,115.46%
same,Activity,HOP-62,108.33%
same,Activity,A549 [8],71.63%
same,Activity,[9],18.49%
same,Activity,K562 [10],67.84%
same,Activity,CCRF-CEM,68.96%
same,Activity,TK-10,84%
same,GI50,U-251; read-out: GI50,3.06 µM
same,CC50,U-251; [24],37.7 µM
same,GI50,U-251; [25],3.09 µM
same,CC50,U-251; [26],38 µM
same,TGI,U-251; read-out: Log10TGI (converted),14.1 µM
same,TGI,U-251; read-out: TGI,14.2 µM
same,GI50,SK-MEL-2; read-out: GI50,3.74 µM
same,CC50,SK-MEL-2; [24],55.2 µM
same,GI50,SK-MEL-2; [25],3.72 µM
same,CC50,SK-MEL-2; [26],55 µM
same,TGI,SK-MEL-2; read-out: Log10TGI (converted),19.1 µM
same,TGI,SK-MEL-2; read-out: TGI,19.2 µM
same,GI50,786-0 [11]; read-out: GI50,8.73 µM
same,CC50,786-0 [11]; [24],48.1 µM
same,GI50,786-0 [11]; [25],8.71 µM
same,CC50,786-0 [11]; [26],47.9 µM
same,TGI,786-0 [11]; read-out: Log10TGI (converted),21.4 µM
same,TGI,786-0 [11]; read-out: TGI,21.5 µM
same,GI50,DU-145 [12]; read-out: GI50,5.53 µM
same,CC50,DU-145 [12]; [24],94.5 µM
same,GI50,DU-145 [12]; [25],5.5 µM
same,CC50,DU-145 [12]; [26],95.5 µM
same,TGI,DU-145 [12]; read-out: Log10TGI (converted),26.3 µM
same,TGI,DU-145 [12]; read-out: TGI,26.1 µM
same,Activity,K562 [13],95%
same,GI50,NCI-H226 [14]; read-out: GI50,3.82 µM
same,CC50,NCI-H226 [14]; [24],50.6 µM
same,GI50,NCI-H226 [14]; [25],3.8 µM
same,CC50,NCI-H226 [14]; [26],50.1 µM
same,TGI,NCI-H226 [14]; read-out: Log10TGI (converted),19.1 µM
same,TGI,NCI-H226 [14]; read-out: TGI,18.9 µM
same,GI50,K562 [15]; read-out: GI50,2.04 µM
same,CC50,K562 [15]; [24],49.3 µM
same,GI50,K562 [15]; [25],2.04 µM
same,CC50,K562 [15]; [26],49 µM
same,TGI,K562 [15]; read-out: Log10TGI (converted),13.2 µM
same,TGI,K562 [15]; read-out: TGI,13.2 µM
same,Activity,MDA-MB-231,81%
same,Activity,DU-145 [16],87%
same,Activity,OVCAR-3,90%
same,Activity,IGROV-1,83%
same,Activity,M14,80%
same,Activity,NCI-H460 [17],82%
same,Activity,A549 [18],95%
same,Activity,BT-549 [19],84%
same,Activity,MCF7 [20],103%
same,Activity,OVCAR-5,84%
same,Activity,SF-539,90%
same,Activity,COLO 205,84%
same,Activity,SK-MEL-28 [21],53%
same,Activity,HT-29,22%
same,Activity,NCI-H460 [22],31%
same,Activity,NCI-H226 [23],32%
